E-selectin induc = induces E-selectin expression in human endothelial cells | P16581 | HUVEC E-selectin immunofluorescence imaging; normalized: neutral wells 0, TNF-alpha wells 100 | activation, % at 7.58 µM | 260,000 compounds, 0.37% hits | AID 686992;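 active = mean E-selectin-positive cell signal at least 10% of the positive control, reached in at least 60% of replicates, without over 20% cell loss; inconclusive = no rule given, readout overlaps actives, possibly toxicity-flagged; inactive = the rest, including those meeting only one limit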
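assay system = HUVEC, human umbilical vein endothelial cells | input = 3,000 HUVEC seeded per well | medium = EGM-2 growth medium on 0.1% gelatin-coated wells | dosing = one compound dose added by pin transfer | signal = immunofluorescence imaging | read-out basis = % PE-positive cells | control set = TNF-alpha, DMSO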
DENV2 CPE rescue = DENV2-induced cell death inhibition; CPE inhibition, % at 9.99 µM; 350,000 compounds, 1.7% hits; AID 651640; DENV2-infected cells, cytopathic effect rescue, plate reader; in the data active = CPE inhibition above about 20%, passing the limit was not always enough; inconclusive = no clear call, values can overlap the other calls; tested in BHK-21 cells;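 note: 0% = median of neutral control wells and 100% = median of positive control wells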
ERAP1 HTS inh = inhibitors of human ERAP1 aminopeptidase. 340,000 compounds, 0.15% hits. inhibition, % at 10.7 µM. Q9NZ08. recombinant ERAP1, Leu-AMC fluorescence, 60 min;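 active = mean replicate inhibition of at least 30%, or all replicates individually reaching that 30% level; inactive = mean below 30% and not every replicate reaching it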;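 note: 0% = neutral control wells and 100% = L-leucinethiol positive control wells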
Target sequence (Q9NZ08 whole entry, looked up): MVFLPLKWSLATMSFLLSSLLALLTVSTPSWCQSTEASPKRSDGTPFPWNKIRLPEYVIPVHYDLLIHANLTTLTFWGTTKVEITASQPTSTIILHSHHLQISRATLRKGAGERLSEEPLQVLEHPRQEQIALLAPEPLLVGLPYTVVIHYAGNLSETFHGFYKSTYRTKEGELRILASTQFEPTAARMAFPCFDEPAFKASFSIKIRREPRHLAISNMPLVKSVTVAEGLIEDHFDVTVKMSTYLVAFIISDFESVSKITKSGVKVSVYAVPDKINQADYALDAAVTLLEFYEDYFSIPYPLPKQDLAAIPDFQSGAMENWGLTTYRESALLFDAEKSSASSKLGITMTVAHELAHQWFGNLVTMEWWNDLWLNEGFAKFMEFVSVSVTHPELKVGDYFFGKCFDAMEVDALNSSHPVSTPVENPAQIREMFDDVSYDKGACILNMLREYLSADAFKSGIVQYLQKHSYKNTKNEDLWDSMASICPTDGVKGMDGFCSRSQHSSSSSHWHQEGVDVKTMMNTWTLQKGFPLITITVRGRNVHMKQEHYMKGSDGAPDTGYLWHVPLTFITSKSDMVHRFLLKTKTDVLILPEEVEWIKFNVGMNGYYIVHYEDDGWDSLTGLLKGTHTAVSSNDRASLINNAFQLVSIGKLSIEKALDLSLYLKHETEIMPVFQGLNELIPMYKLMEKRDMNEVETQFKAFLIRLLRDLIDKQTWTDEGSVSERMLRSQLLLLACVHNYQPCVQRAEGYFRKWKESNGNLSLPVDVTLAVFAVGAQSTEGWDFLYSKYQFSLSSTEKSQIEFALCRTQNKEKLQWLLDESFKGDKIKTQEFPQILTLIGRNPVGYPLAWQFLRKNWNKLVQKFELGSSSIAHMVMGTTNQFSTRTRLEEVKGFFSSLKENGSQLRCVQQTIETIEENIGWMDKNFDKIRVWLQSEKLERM
miR122 inh = inhibitors of miR-122 in Huh7 cells; 340,000 compounds, 0.3% hits; Huh7 miR-122 Renilla luciferase sensor, 48 h; neutral wells = 0, positive control = 100; activation (reporter increase), % at 12.5 µM; AID 602342;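 active = mean replicate activation score at least 90 and every replicate individually at or above 90; inconclusive = only one of the two criteria met; inactive = neither criterion met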;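 note: higher luciferase means less miR-122 activity so hits act as miR-122 inhibitors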
INS-1E GSIS act = primary screen for activators of insulin secretion dependent on glucose, INS-1E cells, GLuc reporter luminescence. INS-1E GLuc reporter insulin secretion, 2-3 h. activation, % at 16.6 µM. 370,000 compounds, 0.61% hits;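 active = lowest replicate activation of at least 40%, so every replicate reaches that level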;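 note: 0% = median of neutral control wells and 100% = median of IBMX positive control wells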
F508del corr = CFTR F508del correction in bronchial cells; CFBE cells, YFP halide quenching; stimulated with forskolin plus potentiator P3; % fluorescence drop versus neutral controls; activity (quench increase), % at 7.58 µM; 350,000 compounds, 0.36% hits; AID 720511;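 active = mean added fluorescence quench of at least 8% versus neutral control, with both replicates also reaching 8%; inconclusive = only one of the mean or replicate conditions met; inactive = mean below 8% and not both replicates reaching 8%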;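 note: cells transiently co-express mutant CFTR-F508del with the halide-sensitive YFP; corrector assay measuring rescue of mutant channel to the surface after 24 h compound exposure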
The depositor's hits bear a star; ? = inconclusive; / = not tested or not shown; ! = not active in a repeat; [ ] = remark or other dose. Sampled rows, rich in hits. Any-hit rate of the full collection: about 2.6%.

SMILES	E-selectin induc	DENV2 CPE rescue	ERAP1 HTS inh	miR122 inh	INS-1E GSIS act	F508del corr
C[C@@H]1CN([C@@H](C)CO)C(=O)Cc2cc(N(C)C)ccc2O[C@H]1CN(C)C(=O)Nc1ccc2c(c1)OCO2	/	30*	1	6[16.7 µM]	11	0
N#C[C@H]1[C@@H](c2ccccc2)[C@@H](CO)N1S(=O)(=O)Cc1ccccc1	0	65*	-2	/	5	0
C[C@H]1CN([C@@H](C)CO)S(=O)(=O)c2ccc(C3=CCCC3)cc2O[C@@H]1CN(C)Cc1cccnc1	1	30*	2	32[16.7 µM]	8	2
CCOc1ccc(C(=O)N[C@H](C(=O)Nc2cccc(S(=O)(=O)N3CCCCC3)c2)C(C)C)cc1	2	9	1	-4	-13	15*
O=C(c1ccc(F)cc1)N1CCCCN2[C@@H](CO)[C@@H](c3ccc(C#CC4(O)CCCC4)cc3)[C@@H]2C1	0	36*	5	-6[16.7 µM]	-13	-1
COc1ccc(C#Cc2ccc([C@H]3[C@@H](CO)N4CCCCN(C(=O)Nc5ccc(F)cc5)C[C@H]34)cc2)cc1	0	31*	0	-9[16.7 µM]	2	-3
COc1ccc2[nH]c3c(c2c1)CCN1C(=O)N([C@@H](C)C(=O)NC2CCCCC2C)C(=O)[C@]31C (stereo partly drawn)	/	48*	/	1	/	1
CN(C(=O)COc1ccccc1)C1CCS(=O)(=O)C1 (stereo not drawn)	/	0	-2	/	2	-1
O=[N+]([O-])c1ccccc1OCc1nc(-c2cccs2)no1	1	23*	0	/	-3	-1
CN(C)CC(=O)N[C@H]1CC[C@H](CCn2cc(C3CCCCC3)nn2)O[C@H]1CO	0	41*	1	7[16.7 µM]	-8	-1
CC(C)C#Cc1ccc2c(c1)O[C@@H](CN(C)C)[C@@H](C)CN([C@H](C)CO)S2(=O)=O	0	/	/	/	6	4
COc1ccc2c3c([nH]c2c1)[C@H](CO)N(C(=O)Nc1ccc(F)cc1)CC31CN(S(=O)(=O)c2cccs2)C1	/	/	/	/	-13	/
C/C=C/c1ccc([C@@H]2[C@@H](CO)N(C(=O)COC)[C@@H]2CNC(=O)CC)cc1	0	5	0	-7[16.7 µM]	3	-5
CCCCC(C(=O)NCCC(C)C)N(CCCN1CCOCC1)C(=O)c1snc(C(N)=O)c1N (stereo not drawn)	/	/	/	2	54*	/
C=C[C@@H](C)[C@@H](OC(=O)Nc1ccc(OC)cc1)c1ccc(OCCO)cc1	/	13	0	/	/	-5
COc1ccc2c3c(n(C)c2c1)[C@@H](CO)N(S(C)(=O)=O)CC31CCN(CC2CCCC2)CC1	0	56*	0	/	1	0
CCCNC(=O)[C@H]1[C@H](CO)[C@H]2Cn3c(ccc(C4=CCCCC4)c3=O)[C@@H]1N2CC	0	-1	-4	-5[16.7 µM]	9	0
COCC#Cc1ccc2c(c1)O[C@@H](CN(C)C(=O)C1CC1)[C@@H](C)CN([C@H](C)CO)S2(=O)=O	0	4	-2	1[16.7 µM]	-4	1
COc1ccc(S(=O)(=O)Nc2ccc3c(c2)C(=O)N(C)C[C@H](OC)[C@@H](C)CN[C@@H](C)CO3)cc1	0	7	2	/	-4	0
NCC[C@H]1CC[C@@H](NS(=O)(=O)Cc2ccccc2)[C@@H](CO)O1	0	0	0	3[16.7 µM]	-8	-2
N=c1oc2ccc(Br)cc2cc1C(=O)NCc1ccc(F)cc1	0	-7	-1	/	-23	0
COc1ccc2c3c([nH]c2c1)[C@@H](CO)N(C(=O)c1ccccn1)CC31CN(C(=O)C2CC2)C1	0	5	-2	/	18	-1
CNC[C@@H]1OCCCC[C@@H](C)Oc2ccc(NC(=O)Nc3ccc(C(F)(F)F)cc3)cc2C(=O)N([C@H](C)CO)C[C@H]1C	0	/	/	2[16.7 µM]	-5	-4
C[C@@H]1CN([C@H](C)CO)C(=O)c2cc(-c3ccc(C#N)cc3)cnc2O[C@@H]1CN(C)C(=O)Nc1ccc(F)cc1	0	5	0	5[16.7 µM]	3	1
O=C(Nc1ccc2c(c1)[C@@H]1C[C@@H](CC(=O)N3CCOCC3)O[C@@H](CO)[C@@H]1O2)NC1CCCCC1	0	23*	-2	3[16.7 µM]	17	-3
SMILES	E-selectin induc	DENV2 CPE rescue	ERAP1 HTS inh	miR122 inh	INS-1E GSIS act	F508del corr
O=C1c2cccc3c(N4CCCCC4)ccc(c23)C(=O)N1CCO	/	/	/	-4	/	/
COc1ccc(CO/N=C/c2c(C)[nH]c(=O)[nH]c2=O)cc1	/	/	/	-4	44*	/
C[C@H]1CN([C@@H](C)CO)C(=O)c2cc(NS(=O)(=O)c3ccc(Cl)cc3)ccc2O[C@H]1CN(C)S(=O)(=O)c1cccs1	0	22*	-2	-5[16.7 µM]	-7	2
CCCc1cc(N2CCOCC2)n2ncc(-c3ccccc3)c2n1	2	1	4	/	-8	/
C[C@@H]1CN(C)C(=O)c2cccc(N)c2O[C@H]1CN(C)S(C)(=O)=O	/	/	/	/	17	/
O=C(C1CCCCC1)N1CC2(C1)[C@H](c1ccccc1)[C@@H](CO)N2C(=O)NC1CCCC1	0	-2	3	/	-10	3
Cc1ccc(C(=O)N/C(=C/c2ccco2)C(=O)NCc2ccco2)cc1	/	11	1	-1	115*	1
CNC[C@@H]1Oc2c(NS(=O)(=O)c3ccc(F)cc3)cccc2C(=O)N([C@H](C)CO)C[C@H]1C	/	21*	/	8[16.7 µM]	0	-1
COc1ccc2c3c(n(C)c2c1)[C@@H](CO)N(Cc1ccccc1)CC31CN(S(C)(=O)=O)C1	0	7	/	/	2	-4
COC(=O)c1nc(Cl)c(Cl)c(N)c1Cl	/	4	8	/	66	-3
O=C1N(Cc2ccccc2)Cc2ccccc2[C@@H]2OC(c3ccc(OCCCO)cc3)=N[C@]12Cc1ccccc1	/	26*	-4	/	/	-2
O=C1CN(S(=O)(=O)Cc2ccccc2)C[C@@H]2[C@@H](c3ccc(C#Cc4cccc(F)c4)cc3)[C@H](CO)N12	0	11	0	/	-6	8.1*
Cc1ccccc1S(=O)(=O)N1C[C@@H]2N[C@H](C1)C2c1ccc(-c2cccc(C#N)c2)cc1 (stereo partly drawn)	0	?	/	/	-3	8.4*!
COc1ccc(NC(=O)CSc2ccc(-c3sc(C)nc3C)nn2)cc1OC	0	-11	-2	-3	15	0

Compound activity: PubChem BioAssay, Broad Institute
